Source: PubChem BioAssay (several laboratories)
TRPC4 block = inhibitors of mouse TRPC4 channel, primary screen, Fluo4 calcium, HEK293 TRPC4beta/mu-opioid cells. Short transient receptor potential channel 4 (Mus musculus), Q9QUQ5. DAMGO-evoked Fluo4 calcium flux; active compounds read low. B-score at 10 µM. 300,000 tested, 0.39% active;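 active = B-score over 3 SD under the library average, no early fluorescence shift, positive overall ratio signal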
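Assay system: HEK293 cells with stable TRPC4beta plus mu-opioid receptor expression; Probe or stimulus: DAMGO in two steps, submaximal then maximal; Dosing: single-point compound dosing; Measured by: Fluo4 calcium-dye fluorescence, kinetic read; Read-out basis: B score from integrated Fluo4 fluorescence ratio.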
Platelet DG rel = inhibitors of platelet dense granule secretion, primary screen, cell-based, MLPCN, human platelets; human platelet-rich plasma, SFLLRN dense granule ATP release, luminescence; inhibition, %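 (compounds screened at 7.5 µM in platelet-rich plasma)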; 300,000 tested, 0.22% active; AID 1663, 2009;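 active = mean replicate score, as percent of positive control, at or above 50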
TRPC4 PAM = positive allosteric modulators of TRPC4, primary screen, cell-based, mouse TRPC4beta, HEK293 mu-opioid, Fluo-4 calcium; DAMGO EC20, Fluo-4 Ca2+ flux; active compounds read high; B-score at 10 µM; 310,000 tested, 0.42% active; AID 2227, 2009;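 active = B-score of calcium response area above 5 SD of library B-scores, with initial fluorescence ratio within 5 SD of library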
TRPC6 inhibitor = mouse TRPC6 channel inhibitors, primary screen, cell-based, HEK293, membrane potential dye; Short transient receptor potential channel 6 (Mus musculus), Q61143; ACh-evoked depolarization; active compounds read low; 310,000 tested, 1.1% active; B-score at 10 µM; AID 2553, 2010;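 active = B-score under library mean minus 3 SD, initial fluorescence not abnormally high, positive integrated signal ratio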;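 also: B-score derived from integrated fluorescence ratio over the kinetic read; more negative B-score means stronger inhibition of depolarization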
TRPC4 act = activators of mouse TRPC4 channel, primary screen, Fluo4 calcium, HEK293 TRPC4beta/mu-opioid cells. AID 2237, 2010. B-score at 10 µM. Fluo4 calcium fluorescence; active compounds read high. 310,000 tested, 0.49% active;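 active = B-score above 5 SD of library B-scores, and initial fluorescence ratio not above library mean plus 5 SD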;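 also: positive B-score marks a calcium rise read as TRPC4 activation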
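Material: TRPC4beta and mu-opioid receptor HEK293 stable cells | Incubation: 45 min room-temperature Fluo4 loading, 110 s read | Detection: Kinetic Fluo4 calcium fluorescence | Measure: Integrated baseline-normalised fluorescence ratio, converted to per-well B score | Benchmarks: Low control buffer alone, high control maximal DAMGO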
TRPC6 act = mouse TRPC6 channel activators, primary screen, cell-based, HEK293, membrane potential dye; HEK293-TRPC6 membrane potential dye fluorescence; active compounds read high; B-score at 10 µM; 310,000 tested, 0.13% active; AID 2550, 2010;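 active = B-score of the integrated fluorescence ratio above library mean plus 3 SD, and starting fluorescence ratio within library mean plus 5 SD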;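 also: higher score means more depolarization so channel activation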
TRPC4 spec 2 = mouse TRPC4 off-target activity of TRPC6 inhibitors, second screen. HEK293 TRPC4/MOR, membrane potential dye fluorescence; channel activated by saturating DAMGO dose. AID 2776. inhibition, % at 10 µM. shares compounds with TRPC6 inhibitor. 920 tested, 42% active;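 active = compounds whose fluorescence signal differed from control wells by over 3 SD, either direction, in both duplicate plates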
TRPC4 spec = mouse TRPC4 modulation by TRPC6 hits, confirmation, selectivity assay for TRPC6 inhibitor project, cell-based, HEK293 TRPC4/mu-opioid, membrane potential dye | shares compounds with TRPC6 inhibitor | membrane potential fluorescence | activity change, negative = inhibition, % at 10 µM | 920 tested, 61% active;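 active = rise or fall in signal beyond 3 SD of buffer-only wells in both replicate plates, either sign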;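 also: integrated kinetic ratio of fluorescence range over baseline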
HEK293 MPD ctr 2-1 = nonspecific membrane potential effects, parental HEK293, confirmation, counter-screen for TRPC6 inhibitor project, cell-based, second counter screen; signal change vs control, % at 10 µM; parental HEK293 membrane potential dye fluorescence; maximal acetylcholine challenge after compound addition; 920 tested, 31% active; shares compounds with TRPC6 inhibitor;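 active = membrane potential signal moving either way by over 3 SD of the maximum-effect control, in both duplicate plates, meaning non-specific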
HEK293 MPD ctr-1 = membrane potential modulation in parental HEK293, confirmation, counter-screen for TRPC6 inhibitor project, cell-based. shares compounds with TRPC6 inhibitor. parental HEK293 membrane potential dye fluorescence. membrane potential signal change, % at 10 µM. 920 tested, 60% active. AID 2780, 2010;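 active = membrane potential signal shifting up or down by more than 3 SD of buffer-only wells, on both duplicate plates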
HEK293 MPD ctr-2 = parental HEK293 membrane potential modulation, confirmation, counter-screen for TRPC6 modulator project, cell-based; shares compounds with TRPC6 inhibitor; membrane potential dye fluorescence; membrane potential signal change, % at 10 µM; 2,400 tested, 51% active;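 active = membrane potential signal moves up or down beyond 5 SD from buffer-only wells, on both duplicate plates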
HEK293 MPD ctr 2-2 = second check of TRPC6 modulator effects in parental HEK293 cells | shares compounds with TRPC6 inhibitor | membrane potential dye fluorescence; after compound, maximal acetylcholine stimulation | inhibition, % at 10 µM | 2,400 tested, 14% active;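 active = membrane potential signal drops by more than 5 SD from the mean control signal, in both duplicate plates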
TRPC4 ctr mod = TRPC4 modulation by TRPC6 hit compounds, confirmation, selectivity assay for TRPC6 modulator project, cell-based, HEK293 TRPC4/mu-opioid, membrane potential dye, mouse | percent change from control (negative = decrease, positive = increase), % at 10 µM | shares compounds with TRPC6 inhibitor | membrane potential fluorescence | 2,400 tested, 69% active | AID 488927, 2010;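 active = membrane potential signal moved up or down beyond 5 SD of buffer control wells, in both duplicate plates, actives on both sides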
TRPC4 ctr inh 2 = mouse TRPC4 off-target activity of TRPC6 modulators, second screen. shares compounds with TRPC6 inhibitor. HEK293 TRPC4/mu-opioid, membrane potential dye fluorescence; stimulated with maximal-effect DAMGO. inhibition, % at 10 µM. 2,400 tested, 55% active. AID 488928;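 active = drop in membrane potential signal beyond 5 SD of the control wells in both duplicate plates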;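 also: TRPC4 counter screen for TRPC6 hits run under conditions tuned for TRPC6 not TRPC4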
TRPC6 inh conf = mouse TRPC6 channel inhibitors, confirmation, HEK293 cells, membrane potential dye, duplicate; 3,300 tested, 43% active; shares compounds with TRPC6 inhibitor; inhibition, % at 10 µM; ACh-evoked depolarization;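 active = fluorescence ratio falls more than 5 SD below the full-stimulation control mean, in both duplicate runs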;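 also: integrated fluorescence ratio of peak minus minimum over baseline after agonist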
TRPC6 act confirm = mouse TRPC6 channel activators, confirmation, HEK293 cells, membrane potential dye, duplicate; HEK293-TRPC6 membrane potential dye fluorescence, FDSS; activation, % at 10 µM; shares compounds with TRPC6 inhibitor; 2,800 tested, 11% active;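 active = ratio signal rise beyond 5 SD above unstimulated control wells' mean, seen in both duplicate runs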
Numbers stand for hits; – = inactive; · = no result given. In the library only some 2.5% were active in any assay of this set; here they are far more common.

SMILES | TRPC4 block | Platelet DG rel | TRPC4 PAM | TRPC6 inhibitor | TRPC4 act | TRPC6 act | HEK293 MPD ctr-2 | HEK293 MPD ctr 2-2 | TRPC4 ctr mod | TRPC4 ctr inh 2 | TRPC6 inh conf | TRPC6 act confirm | others
CC1CCN(S(=O)(=O)c2ccc3c(ccn3CCC(=O)N3CCCCC3)c2)CC1 | – | – | – | -6.18 | – | – | – | – | 9.5% | – | 78.5% | ·
Cc1ccccc1OCC(O)CN1CCN(CCN2C(=O)c3cccc4cccc(c34)C2=O)CC1 (stereo unspecified) | – | – | – | -5.23 | – | – | – | – | -18.0% | 82.0% | 59.0% | –
CCOc1cc(C2NC(=S)NC(C)=C2C(=O)Nc2ccccc2)ccc1O (stereo unspecified) | – | – | – | – | – | – | · | · | · | · | · | ·
CC(=O)N1c2ccc(S(=O)(=O)N3CCCC(C(=O)Nc4ccc(F)cc4)C3)cc2CC1C (stereo unspecified) | – | – | – | -5.1 | – | – | – | – | – | – | – | –
COc1ccc(NC(=S)NCC(c2ccco2)N2CCCC2)cc1 (stereo unspecified) | – | – | – | – | – | – | · | · | · | · | · | ·
CN(C)CCN(C(=O)c1ccc2c(c1)CCCC2)c1nc2cc3c(cc2s1)OCCO3 | – | – | – | – | – | – | · | · | · | · | · | ·
CCc1ccccc1NC(=O)N1CCC(NC(=O)C(Cc2ccccc2)NC(C)=O)CC1 (stereo unspecified) | – | – | – | – | – | – | · | · | · | · | · | ·
COc1ccc(OC)c(Nc2nc(NCCO)c3ccccc3n2)c1 | -5 | – | – | -9 | – | – | · | · | · | · | 79% | – | TRPC4 spec 2=44%;TRPC4 spec=-24%;HEK293 MPD ctr 2-1=32%;HEK293 MPD ctr-1=-274%
CCC1CN(C(=O)N2CCC(C(=O)NCc3ccc(OC)cc3OC)CC2)c2ccccc2O1 (stereo unspecified) | – | – | – | – | – | – | · | · | · | · | · | ·
Cc1cccc(N2CCN(C(=O)C3COc4ccccc4O3)CC2)c1C (stereo unspecified) | – | – | – | -5.1 | – | – | – | – | – | – | 42% | ·
O=C1CSC(c2cccnc2)N1Cc1ccc(Cl)c(Cl)c1 (stereo unspecified) | – | – | – | – | – | – | · | · | · | · | · | ·
Cc1cc(C)n(C(=O)CNC(=O)c2cccc(Br)c2)n1 | – | – | – | -5.82 | – | – | – | – | – | – | – | –
Cc1ccc(N=CC2=C(O)CC(C)(C)CC2=O)nc1 | – | – | – | – | – | – | · | · | · | · | · | ·
O=C(/C=C/c1ccccc1[N+](=O)[O-])NC1CCCC1 | – | – | – | – | – | – | · | · | · | · | · | ·
O=C(COc1ccccc1)NCCSc1ccccc1 | – | – | – | -5.8 | – | – | – | – | 8.5% | – | – | ·
O=C(COC(=O)Cc1ccc(Cl)cc1Cl)Nc1ccccc1OC(F)F | – | – | – | – | – | – | · | · | · | · | · | ·
CCOc1ccc(Br)cc1/C=N/O | -6 | – | – | -5.9 | – | 16 | 124% | – | 22% | – | 58% | 132%
CCOC(=O)C1CCN(c2ncnc3c(C)csc23)CC1 | – | – | – | – | – | – | · | · | · | · | · | ·
Cc1cccc(C)c1Nc1c(-c2ccc(N3CCOCC3)cc2)nc2cnccn12 | – | – | – | -8.3 | – | – | -236% | – | -42% | 92% | 75% | –
CN1CCN(c2ccc(S(=O)(=O)N3CCCCC3)cc2NC(=O)c2ccc(F)cc2F)CC1 | – | – | 16 | -9 | – | – | · | · | · | · | – | – | TRPC4 spec 2=70%;TRPC4 spec=–;HEK293 MPD ctr 2-1=278%;HEK293 MPD ctr-1=0.3%
O=C(c1ccc(COc2ccccc2Cl)o1)N1CCCC1 | – | – | – | – | – | – | · | · | · | · | · | ·
CCN1CCN(CCn2c(=S)[nH]c3ccccc3c2=O)CC1 | – | – | – | -6.33 | – | – | – | – | – | – | 41.0% | –
CCCCOc1ccc(Br)cc1CSC(=N)N | – | – | – | -6.94 | – | – | · | · | · | · | 76.5% | – | TRPC4 spec 2=18.5%;TRPC4 spec=4.3%;HEK293 MPD ctr 2-1=–;HEK293 MPD ctr-1=6.7%
C[n+]1ccc(/C=N/Nc2nc(Cl)c(C#N)c(Cl)c2Cl)cc1 | – | – | – | -7.6 | – | – | · | · | · | · | 62% | – | TRPC4 spec 2=66%;TRPC4 spec=–;HEK293 MPD ctr 2-1=-108%;HEK293 MPD ctr-1=–
Cc1nc2c(ncn2-c2ccccc2)c(=O)n1NC(=O)CN1CCCCC1 | – | – | – | – | – | – | · | · | · | · | · | ·
COc1ccc(NC(=O)CN2C(=O)CSc3ncccc32)cc1 | – | – | – | – | – | – | · | · | · | · | · | ·
